The chains are these.
B1: Osa-1-4 twister ribozyme (parent)
chain: CCGCCUAACACUGCCAAUGCCGGUCCCAAGCCCGGAUAAAAGUGGAGGGGGCGG

Variants of B1 are the subject of this data set. The data set is described as follows: self-cleavage, relative activity (ratio to wild type); higher = more cleavage; co-transcriptional. A digest of the protocol:
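A DNA template encoding a 54-nucleotide twister ribozyme from Oryza sativa was made so that each of the 48 positions downstream of the cleavage site carried 97 % wild-type base and 1 % of each other base. Transcription in vitro ran for 2 h at 37 °C, during which the ribozyme could cleave itself. Reverse transcription used a template-switching oligonucleotide, and the products were PCR-amplified and deep-sequenced. Each read was scored as cleaved or uncleaved by whether upstream sequence was present, and relative activity is the fraction cleaved normalised to wild type.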
Consider A40G G53C, for which the self-cleavage was found to be 0.08.

Regarding A40G G53U, the self-cleavage is 0.12.

Regarding A40G G53A, the self-cleavage turned out to be 0.2.

Take A40C G44A: the self-cleavage stood at 0.09.

As for A40C G44U, the self-cleavage was 0.06.

For the variant A40C G44C, the self-cleavage amounted to 0.09.

On to A39U C31A, for which the self-cleavage worked out at 0.03.

Consider A39U C31U, for which the self-cleavage was 0.67.

For A39U C31G, the self-cleavage came out at 0.08.

Take A40G U12G: the self-cleavage was determined as 0.28.

In the case of A40G U12A, the self-cleavage was 0.75.

As for A40G U12C, the self-cleavage came to 0.79.

Regarding A40C G48U, the self-cleavage was 0.03.

For A40C G48A, the self-cleavage stood at 0.02.

For A40C G48C, the self-cleavage amounted to 0.02.

With A40G A7U, the self-cleavage was found to be 0.08.

As to A40G A7C, the self-cleavage is 0.05.

On to A40G A7G, for which the self-cleavage is 0.35.

In the case of A40G C26A, the self-cleavage amounted to 0.05.

Take A40G C26U: the self-cleavage worked out at 0.13.

As to A40G C26G, the self-cleavage was 0.14.

On to A39U G45A, for which the self-cleavage was found to be 0.12.

Consider A39U G45C, for which the self-cleavage stood at 0.06.

Regarding A39U G45U, the self-cleavage came to 0.05.

Turning to A40C A8C, the self-cleavage came out at 0.04.

On to A40C A8G, for which the self-cleavage amounted to 0.05.

On to A40C A8U, for which the self-cleavage turned out to be 0.04.

Consider A39U G53A, for which the self-cleavage is 0.49.

For A39U G53C, the self-cleavage worked out at 0.07.

Consider A39U G53U, for which the self-cleavage is 0.19.

A39U G47U: the self-cleavage was 0.11.

For A39U G47A, the self-cleavage was found to be 0.13.

As for A39U G47C, the self-cleavage was determined as 0.07.

With A39U G13C, the self-cleavage came out at 0.03.

For A39U G13A, the self-cleavage worked out at 0.05.

Regarding A39U G13U, the self-cleavage amounted to 0.02.

Take A40G U37A: the self-cleavage turned out to be 0.91.

Take A40G U37C: the self-cleavage worked out at 0.9.

In the case of A40G U37G, the self-cleavage is 1.02.

Take A40U: the self-cleavage came out at 0.85.

For the variant A40C, the self-cleavage came out at 0.09.

Turning to A40G, the self-cleavage was 0.91.

Take A40G C33U: the self-cleavage came to 0.15.

For the variant A40G C33G, the self-cleavage amounted to 0.06.

For A40G C33A, the self-cleavage was 0.08.

On to A40C G45C, for which the self-cleavage is 0.03.

Turning to A40C G45U, the self-cleavage amounted to 0.03.

Consider A40C G45A, for which the self-cleavage was determined as 0.04.

Regarding A39U C26U, the self-cleavage turned out to be 0.54.

As to A39U U37A, the self-cleavage was found to be 0.99.

Regarding A39U U37G, the self-cleavage worked out at 1.02.

On to A39U U37C, for which the self-cleavage came to 1.

Take A40C C21A: the self-cleavage stood at 0.07.

Take A40C C21G: the self-cleavage came to 0.02.

On to A40C C21U, for which the self-cleavage is 0.09.

On to A40C G51U, for which the self-cleavage is 0.06.

Regarding A40C G51C, the self-cleavage was found to be 0.04.

A40C G51A: the self-cleavage was 0.06.

On to A40C A41G, for which the self-cleavage worked out at 0.1.

A40C A41C: the self-cleavage is 0.28.

Take A40C A41U: the self-cleavage stood at 0.42.

On to A40C C15U, for which the self-cleavage was found to be 0.05.

Consider A40C C15A, for which the self-cleavage was 0.05.

As for A40C C15G, the self-cleavage is 0.04.

Take A39U G42U: the self-cleavage worked out at 0.07.

For the variant A39U G42A, the self-cleavage turned out to be 0.17.

As to A39U G42C, the self-cleavage was 0.11.

Regarding A40C C33A, the self-cleavage was determined as 0.05.

Take A40C C33U: the self-cleavage was 0.04.

Regarding A40C C33G, the self-cleavage amounted to 0.02.

As for A40G G47A, the self-cleavage stood at 0.11.

Consider A40G G47U, for which the self-cleavage stood at 0.1.

As for A40G G47C, the self-cleavage was found to be 0.06.

Take A40C G23U: the self-cleavage was 0.02.

Consider A40C G23A, for which the self-cleavage is 0.06.

As to A40C G23C, the self-cleavage came to 0.02.

For the variant A39U G48C, the self-cleavage was 0.05.

Take A39U G48U: the self-cleavage came out at 0.06.

A39U G48A: the self-cleavage amounted to 0.08.

With A40G G23A, the self-cleavage is 0.12.

For the variant A40G G23C, the self-cleavage came out at 0.06.

As for A40G G23U, the self-cleavage was found to be 0.05.

Consider A39U U12C, for which the self-cleavage is 0.15.

Take A39U U12A: the self-cleavage came out at 0.59.

In the case of A39U U12G, the self-cleavage was found to be 0.15.

Consider A39U G35C, for which the self-cleavage was found to be 0.19.

Take A39U G35A: the self-cleavage came to 0.83.

Regarding A39U G35U, the self-cleavage was determined as 0.87.

For the variant A40G A8G, the self-cleavage was determined as 0.18.

For the variant A40G A8C, the self-cleavage worked out at 0.06.

For A40G A8U, the self-cleavage is 0.11.

For the variant A40C G54U, the self-cleavage worked out at 0.12.

On to A40C G54A, for which the self-cleavage came out at 0.09.

A40C G54C: the self-cleavage came to 0.07.

In the case of A39U G44U, the self-cleavage was found to be 0.9.

For A39U G44C, the self-cleavage came to 0.91.

For A39U G44A, the self-cleavage came to 0.77.

Consider A40G G49A, for which the self-cleavage stood at 0.09.

Consider A40G G49U, for which the self-cleavage is 0.09.

On to A40G G49C, for which the self-cleavage was 0.07.

For A39U U18G, the self-cleavage is 0.88.

On to A39U U18C, for which the self-cleavage was found to be 0.97.

On to A39U U18A, for which the self-cleavage came to 0.95.

On to A40G G51C, for which the self-cleavage turned out to be 0.07.

As for A40G G51U, the self-cleavage was 0.12.

Consider A40G G51A, for which the self-cleavage was determined as 0.25.

For the variant A40C U37A, the self-cleavage came to 0.07.

With A40C U37G, the self-cleavage came out at 0.12.

For A40C U37C, the self-cleavage came out at 0.07.

With A40U A46U, the self-cleavage was determined as 0.07.

Consider A40U A46G, for which the self-cleavage came to 0.05.

Take A40U A46C: the self-cleavage was 0.05.

As for A40G A41U, the self-cleavage was 0.91.

A40G A41G: the self-cleavage worked out at 0.22.

Consider A40G A41C, for which the self-cleavage amounted to 0.41.

As to A40G U43A, the self-cleavage was found to be 0.21.

For A40G U43G, the self-cleavage is 0.19.

Consider A40G U43C, for which the self-cleavage came to 0.14.

For the variant A40G G48C, the self-cleavage amounted to 0.08.

With A40G G48U, the self-cleavage worked out at 0.06.

Regarding A40G G48A, the self-cleavage was determined as 0.08.

Take A40G G45U: the self-cleavage came to 0.07.

Regarding A40G G45A, the self-cleavage amounted to 0.09.

As for A40G G45C, the self-cleavage was determined as 0.07.

With A40U C9A, the self-cleavage came out at 0.09.

As to A40U C9G, the self-cleavage was found to be 0.17.

A40U C9U: the self-cleavage amounted to 0.2.

In the case of A40C G42U, the self-cleavage is 0.03.

As to A40C G42C, the self-cleavage turned out to be 0.06.

For the variant A40C G42A, the self-cleavage was found to be 0.07.

A40C G49A: the self-cleavage turned out to be 0.04.

Consider A40C G49C, for which the self-cleavage was determined as 0.02.

Take A40C G49U: the self-cleavage was 0.03.

Turning to A40C U12G, the self-cleavage stood at 0.47.

A40C U12A: the self-cleavage was 0.5.

With A40C U12C, the self-cleavage was 0.07.

For A40C A46U, the self-cleavage came to 0.03.

Regarding A40C A46C, the self-cleavage was found to be 0.04.

With A40C A46G, the self-cleavage was 0.02.

For the variant A40G C14U, the self-cleavage came to 0.2.

For A40G C14G, the self-cleavage worked out at 0.11.

As to A40G C14A, the self-cleavage came to 0.4.

With A40C C20U, the self-cleavage stood at 0.08.

In the case of A40C C20G, the self-cleavage stood at 0.04.

A40C C20A: the self-cleavage was determined as 0.09.

With A39U G19U, the self-cleavage came out at 0.11.

As to A39U G19C, the self-cleavage turned out to be 0.07.

A39U G19A: the self-cleavage amounted to 0.35.

Take A39U U43C: the self-cleavage was determined as 0.12.

In the case of A39U U43A, the self-cleavage amounted to 0.43.

On to A39U U43G, for which the self-cleavage came to 0.18.

In the case of A40G G42A, the self-cleavage was determined as 0.14.

Take A40G G42U: the self-cleavage is 0.07.

Take A40G G42C: the self-cleavage was 0.13.

Turning to A40G G34U, the self-cleavage was found to be 0.22.

A40G G34A: the self-cleavage came out at 0.44.

As to A40G G34C, the self-cleavage worked out at 0.2.

Regarding A40C G22C, the self-cleavage came to 0.02.

As to A40C G22U, the self-cleavage was found to be 0.07.

On to A40C G22A, for which the self-cleavage was 0.09.

A40C U24C: the self-cleavage turned out to be 0.03.

In the case of A40C U24A, the self-cleavage came out at 0.04.

As to A40C U24G, the self-cleavage came to 0.01.

A40C G50A: the self-cleavage was determined as 0.08.

Regarding A40C G50U, the self-cleavage came out at 0.07.

Consider A40C G50C, for which the self-cleavage turned out to be 0.07.

In the case of A40G C9A, the self-cleavage worked out at 0.09.
